These molecules were tested on E. coli BW25113 ΔtolC growth inhibition, OD615 (assay: growth inhibitors of E. coli tolC mutant, dose response, strain BW25113 ΔtolC::kan (AID 617)).
Summary of the method: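 System: E. coli BW25113 ΔtolC::kan bacteria. Amount: 1:1000 diluted subculture inoculum. Medium: LB broth supplemented with kanamycin at 50 µg/mL. Compound dosing: serial dilution series of compound. Schedule: 20 h exposure at 37 °C. Detection: OD615. Measure: IC50 of bacterial growth inhibition. Benchmarks: chloramphenicol control, 30 µM final.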
With O=C(Nc1nnc(-c2ccc(F)cc2)o1)c1ccco1 the IC50 was 16.3 µM.
COC(=O)c1ccc(NC(=O)CN2CCN(c3cccc(Cl)c3)CC2)cc1 showed an IC50 of 21.7 µM.
COc1ccc(C(=O)C(CN2CCOCC2)c2ccccc2)cc1F (centres undefined) showed an IC50 of 17.7 µM.
Cc1ccc(-c2nnn(CC(=O)N(Cc3ccco3)C(C(=O)NC(C)(C)C)c3cccs3)n2)o1 (centres undefined) was tested, and the IC50 was 23.3 µM.
For CSCSC1=C(C#N)C(c2ccc(Cl)cc2)C(C(C)=O)=C(C)N1 (centres undefined), the IC50 was 9.12 µM.
Work on Cc1cc(C)nc(-n2nc(C)cc2Nc2ccccc2)n1 yielded an IC50 of 2.65 µM.
Molecule OCCN(CCO)c1nc(N2CCCCC2)c2nc(N(CCO)CCO)nc(N3CCCCC3)c2n1 has an IC50 of 1.38 µM.
For N#CC(C#N)=c1ccc2c(c1)N1C3=C(CCCC3)CC3CCCCC31N=2 (centres undefined), the IC50 was 75.6 µM.
In the case of CCOC(=O)c1ccccc1NC(=O)c1c(F)c(F)c(F)c(F)c1F, the IC50 is reported as 23 µM.
O=C(CSc1nc2ccccc2[nH]1)Nc1cc(C(F)(F)F)ccc1N1CCOCC1 was tested, and the IC50 was 5.96 µM.
With COc1cc(S(=O)(=O)N2CCC(O)(c3cccc(C(F)(F)F)c3)CC2)ccc1-n1cnnn1 the IC50 was 11.1 µM.
Work on O=C(CS(=O)(=O)c1ccccc1)Nc1nc(-c2ccccc2)cs1 yielded an IC50 of 8.07 µM.
Work on COc1cccc(-c2cc(C(=O)N3C(C)CCCC3C)no2)c1 (centres undefined) yielded an IC50 of 32.8 µM.
Molecule COc1ccc(-c2noc(CCC(=O)N(C)c3cccc(C)c3)n2)cc1 has an IC50 of 22.7 µM.
Molecule Cc1oc(C(C)(C)C)cc1C(=O)Nc1ccc2c(c1)OCCO2 has an IC50 of 18.9 µM.
O=C(c1ccc(COc2ccccc2Cl)o1)N1CCN(c2ccccc2)CC1 gave an IC50 of 8.64 µM.
O=C(CSc1nc2nc(-c3cccs3)cc(C(F)(F)F)c2c(=O)[nH]1)NCc1ccco1 was tested, and the IC50 was 5.53 µM.
O=C(Nc1scc(-c2cccs2)c1C(=O)O)c1cccs1 showed an IC50 of 10.5 µM.
Molecule O=C(CSc1nnc(Cc2cccs2)n1Cc1ccco1)Nc1ccc(Br)cc1 has an IC50 of 5.74 µM.
Cc1csc(SCC(=O)Nc2nc(-c3ccccc3)cs2)n1 showed an IC50 of 14.1 µM.
Cc1ccc2ccc(S(=O)(=O)n3nc(C)cc3C)cc2c1 showed an IC50 of 14.5 µM.
CN(c1ccccc1)S(=O)(=O)c1ccc(C(=O)Nc2nnc(-c3ccc(F)cc3)o2)cc1 gave an IC50 of 0.21 µM.
Molecule Brc1ccccc1Cn1c(-c2cncs2)nc2ccccc21 has an IC50 of 10.6 µM.
With O=S(=O)(c1ccccc1)c1nc(-c2ccco2)oc1N1CCCCCC1 the IC50 was 11.2 µM.
In the case of CC1(C)COCN1S(=O)(=O)c1ccc(C(=O)Nc2nnc(-c3ccc(Cl)s3)o2)cc1, the IC50 is reported as < 0.2 µM.
With O=C(c1cccs1)N(Cc1nc2sc3c(c2c(=O)[nH]1)CCCC3)C1CCCC1 the IC50 was 9.95 µM.
For CCn1cc(C(=O)O)c(=O)c2cc(F)c(N3CCN(C(=O)Nc4ccccc4)CC3)cc21, the IC50 was < 0.2 µM.
With O=C(OC1CCCCC1)c1ccc(NC(=O)c2ccco2)cc1 the IC50 was 6.09 µM.
With CCCCN1C(=O)NC(=O)C2(Cc3c(nc4c(C)cccn4c3=O)N3CCc4ccccc4C32)C1=O (centres undefined) the IC50 was 3.2 µM.
With CC(C)Cc1cc(C(=O)Nc2cc(Br)ccc2O)no1 the IC50 was 5.72 µM.
Molecule CCCCOc1[nH]c2nc(-c3ccco3)n(Cc3ccco3)c(=N)c2c1C#N has an IC50 of 12 µM.
In the case of O=C1Nc2ccccc2C12OCC(COc1ccc(Cl)cc1)O2 (centres undefined), the IC50 is reported as 17.4 µM.
Molecule CSc1ccc(-c2cc(=O)c3ccccc3o2)cc1 has an IC50 of 42.1 µM.
Molecule Cc1cccc(-n2ncc3c(NCc4ccc5c(c4)OCO5)ncnc32)c1 has an IC50 of 8.94 µM.
Cc1ccc2oc(=O)n(Cc3ccccc3OC(C)C)c2c1 gave an IC50 of 9 µM.
In the case of CCN(CCCNC(=O)CCc1nc(-c2ccc(C)cc2)no1)c1cccc(C)c1, the IC50 is reported as 68.8 µM.
For O=c1c(-c2nc3ccccc3o2)c2oc3ccccc3n2c2ccccc12, the IC50 was 17.6 µM.
With COc1ccc(-c2[nH]ncc2Oc2ccccc2OC)c(O)c1 the IC50 was 10.5 µM.
O=S(=O)(Nc1nnc(-c2ccccc2)s1)c1ccc(Cl)cc1 was tested, and the IC50 was 3.74 µM.
In the case of O=C(O)C1CC=CCC1C(=O)Nc1ccc(S(=O)(=O)N2CCCc3ccccc32)cc1 (centres undefined), the IC50 is reported as 8.93 µM.
O=C1c2ccccc2C(Nc2cccc(C(F)(F)F)c2)N1Cc1ccco1 (centres undefined) gave an IC50 of 7.32 µM.
Cc1cc(N2CCN(c3ccccc3)CC2)nc(-n2nc(C)cc2C)n1 showed an IC50 of 7.6 µM.
Molecule Cc1c(NC(=O)Nc2ccc(Cl)c(Cl)c2)c(=O)n(-c2ccccc2)n1C has an IC50 of 39.6 µM.
Work on O=C(NC1CCCC1)c1sc(=S)n2c1[nH]c(=O)c1ccccc12 yielded an IC50 of 0.56 µM.
Work on CCCc1cc(C(=O)Cc2ccc(C(=O)OCC)o2)c(O)cc1O yielded an IC50 of 18.6 µM.
Fc1ccc(Br)cc1C1C=C(c2ccc(Br)s2)Nc2ncnn21 (centres undefined) gave an IC50 of 5.22 µM.
Cc1ccc(S(=O)(=O)Nc2cccc3ncccc23)s1 was tested, and the IC50 was 1.65 µM.
Work on O=C(Nc1ccc2nc(-c3cccs3)[nH]c2c1)c1ccco1 yielded an IC50 of 82.7 µM.
CCc1ccc2oc(=O)cc(CN(C)Cc3ccccc3)c2c1 was tested, and the IC50 was 12.9 µM.
In the case of COc1ccc(Cl)cc1N1CCN(CCNC(=O)Nc2ccccc2C)CC1, the IC50 is reported as 43.7 µM.
With CC(C)c1ccc(-c2noc(C3CCCN(C(=O)c4ccc(F)cc4F)C3)n2)cc1 (centres undefined) the IC50 was 17.9 µM.
NC1=NC(c2cn(-c3ccccc3)nc2-c2cccs2)n2c(nc3ccccc32)N1 (centres undefined) was tested, and the IC50 was 16.4 µM.
For Cc1ccc(C(C)C)c(Oc2nnnn2-c2ccccc2)c1, the IC50 was 14.7 µM.
Work on COc1ccccc1N1CCN(C(c2ccc(Cl)cc2)c2nnnn2C(C)(C)C)CC1 (centres undefined) yielded an IC50 of 26.5 µM.
In the case of CC(C)(C)c1ccc(-c2nnc(SCCC#N)n2C2CCCC2)cc1, the IC50 is reported as 15.8 µM.
COc1ccc(-c2cnc(SCC(=O)Nc3ccc4c(c3)OCO4)n2Cc2ccco2)cc1 showed an IC50 of 11.1 µM.
Molecule Cc1ccccc1-c1nnc(SCc2ccccc2F)o1 has an IC50 of 25.8 µM.
N#Cc1c(NC(=O)CSc2n[nH]c(Cc3ccccc3)n2)oc(-c2ccccc2)c1-c1ccccc1 was tested, and the IC50 was 7.4 µM.
With CC(C)(C)c1ccc(OCC(=O)NCc2ccco2)c(Br)c1 the IC50 was 14.6 µM.
O=C(CN(C(=O)CNC(=O)c1ccco1)c1ccc(Cl)c(Cl)c1)NC1CCCCC1 was tested, and the IC50 was 28.1 µM.
Clc1ccc(COC(Cn2ccnc2)c2ccc(Cl)cc2Cl)c(Cl)c1 (centres undefined) gave an IC50 of 3.22 µM.
CCCCc1ccc(C2C(C#N)=C(N)SC(N)=C2C#N)s1 gave an IC50 of 13.8 µM.
CC(=O)Nc1cccc(NC(=O)c2oc3ccccc3c2C)c1 showed an IC50 of 8.33 µM.
Cc1ccc(C2C(S(C)(=O)=O)=C(O)C(=O)N2c2ccccc2)cc1 (centres undefined) (tested in a mixture with another compound) showed an IC50 of 4.81 µM.
Work on N#Cc1nc(COc2ccccc2)oc1N1CCN(Cc2ccccc2)CC1 yielded an IC50 of 14.3 µM.
For O=C(Nc1ccc(CN2CCOCC2)cc1)c1ccc(-c2ccc(Br)cc2)o1, the IC50 was 30.4 µM.
With COc1ccc(OC)c(S(=O)(=O)N2CCN(c3c(C)cccc3C)CC2)c1 the IC50 was 15.6 µM.
In the case of CC(Nc1ccc(Br)cn1)c1cc(Cl)ccc1O (centres undefined), the IC50 is reported as 5.61 µM.
CCOc1ccc2nc(NC(=O)C(CC)Sc3nc(C)cc(=O)[nH]3)sc2c1 (centres undefined) was tested, and the IC50 was 12.1 µM.
For Cc1cc(NS(=O)(=O)c2ccc(NC(=O)COc3ccccc3C(C)C)cc2)no1, the IC50 was 16.5 µM.
Molecule O=C(Nc1sc2c(c1C(=O)O)CCC2)c1cccs1 has an IC50 of 13.8 µM.
COC(=O)c1ccc(O)c(Sc2cc(C(=O)OC)ccc2O)c1 was tested, and the IC50 was 1.91 µM.
Work on COc1nnc(-c2ccc(N3CCCCC3)c(N)c2)c2ccccc12 yielded an IC50 of 11.9 µM.
In the case of Cc1cc(Cl)ccc1OCC(=O)Nc1ccccc1N1CCOCC1, the IC50 is reported as 8.64 µM.
Molecule CCOC(=O)N1CCN(c2nc(N(c3ccccc3)c3ccccc3)nc(-n3ccnc3)n2)CC1 has an IC50 of 20.3 µM.
COC(=O)c1cccc(-n2nnnc2SCC(=O)Nc2nc3c(s2)CCCC3)c1 showed an IC50 of 15.8 µM.
COc1ccc(-c2[nH]c(-c3cccc(OC)c3)nc2SCC(=O)NCc2ccco2)cc1 showed an IC50 of 11.1 µM.
For CCOC(=O)c1cc(CC)sc1NC(=O)Cc1ccsc1, the IC50 was 10.3 µM.
In the case of Cc1cc(/C=C(/C#N)c2cccc(F)c2)c(C)n1-c1cccnc1, the IC50 is reported as 10.9 µM.
Work on COc1ccc(-n2c(C)cc(C(=O)COC(=O)Cn3cnc4ccccc43)c2C)cc1 yielded an IC50 of 3.33 µM.
In the case of OC(COc1ccc(Cl)c2ccccc12)CN1CCN(c2ccccn2)CC1 (centres undefined), the IC50 is reported as 11.6 µM.
In the case of COc1ccc2[nH]c3c(=O)n(CCCCC(=O)NCCN4CCCC4)c(=S)[nH]c3c2c1, the IC50 is reported as 17.4 µM.
For Cc1ccc2c(c1)[nH]c1c(N3CCN(Cc4ccccc4)CC3)ncnc12, the IC50 was 39.1 µM.
With COc1ccc(-c2noc(CCCc3ccccc3)n2)cc1OC the IC50 was 23.1 µM.
For Cc1ccc(CN2C(=O)NC(=O)C3(Cc4c(nc5ccccn5c4=O)N4CCCCCC43)C2=O)cc1 (centres undefined), the IC50 was 22.2 µM.
For CC(C)Cn1c(N)c(C(=O)NCc2cccs2)c2nc3ccccc3nc21, the IC50 was 12.9 µM.
With O=C(CNCCC1=CCCCC1)Nc1ccccc1N1CCCCC1 the IC50 was 11.2 µM.
With c1ccc2oc(SCc3nc4ccccc4s3)nc2c1 the IC50 was 29.1 µM.
Work on CCOC(=O)CSC1=C(C#N)C(c2ccco2)C(C(=O)Nc2cccc(C(F)(F)F)c2)=C(C)N1 (centres undefined) yielded an IC50 of 9.34 µM.
With COc1cccc(-c2nnc(NC(=O)c3ccc(S(=O)(=O)N(CC(C)C)CC(C)C)cc3)o2)c1 the IC50 was 0.91 µM.
COc1ccc(C2c3sc(=O)[nH]c3SC3C4CCC(C4)C23)cc1 (centres undefined) gave an IC50 of 10 µM.
Work on CCOc1cc(S(=O)(=O)n2cc(-c3ccc(F)cc3)c(N)n2)cc(OCC)c1OCC yielded an IC50 of 21 µM.
Cc1nn(-c2ccccc2)c(Cl)c1C1C(C#N)=C(N)Oc2c1c(=O)oc1ccccc21 (centres undefined) showed an IC50 of 12 µM.
Molecule Cc1ccc(O)c(-c2cc3ccccc3[nH]2)c1 has an IC50 of 11.7 µM.
For N#Cc1c(NC(NC(=O)c2ccco2)C(=O)c2ccccc2)sc2c1CCCC2 (centres undefined), the IC50 was 13.5 µM.
With O=C1NC(Nc2nc3ccccc3s2)(C(F)(F)F)C(=O)N1C1CCCCC1 (centres undefined) the IC50 was 5.74 µM.
Cc1ccc2c(CC(=O)OCc3nc(N)nc(Nc4ccccc4C)n3)coc2c1 was tested, and the IC50 was 10 µM.
Work on CCn1cc(C(=O)Nc2nncs2)c(=O)c2cc(F)c(N3CCN(C(=O)c4ccco4)CC3)cc21 yielded an IC50 of 0.19 µM.
With Fc1cccc2sc(Nc3nnc(-c4ccco4)o3)nc12 the IC50 was 2.84 µM.
CCc1c(C(=O)Nc2ncn(Cc3cccc(C)c3)n2)csc1C gave an IC50 of 29.1 µM.
COc1ccc(-c2nnc(SCc3cc(C)cc(C)c3)o2)cc1 gave an IC50 of 6.77 µM.
Molecule CCn1c2ccccc2c2cc(C3C(C#N)=C(N)Oc4n[nH]c(COC)c43)ccc21 (centres undefined) has an IC50 of 22.7 µM.
With c1ccc(-c2ccccc2-c2nc(-c3cccnc3)no2)cc1 the IC50 was 13.9 µM.
COc1ccc(-c2cc(C(=O)N3CC4(C)CC3CC(C)(C)C4)no2)cc1OC (centres undefined) gave an IC50 of 14.1 µM.
O=C(Cn1c2c(c(-c3ccccc3)cc1=O)CCCC2)N1CCCCCC1 showed an IC50 of 6.09 µM.
Cc1ccc(N(CC(=O)Nc2cccc(C)c2)S(=O)(=O)c2cccc3nonc23)cc1 showed an IC50 of 37 µM.
In the case of Oc1ccccc1-c1nc(NCC2CCCO2)c2ccccc2n1 (centres undefined), the IC50 is reported as 90.8 µM.
For CN(C)S(=O)(=O)N(Cc1ccc(Br)cc1)c1ccccc1, the IC50 was 12.9 µM.
For COc1cc(NS(=O)(=O)c2ccc(OC)c(C)c2C)c(OC)cc1Cl, the IC50 was 16.8 µM.

Source: PubChem BioAssay AID617 (SRMLSC, 2007)
